The nature of series [1]: Ratio of drug level in brain to plasma in Sprague-Dawley rat at 5 mg/kg, sc after 1 hr. The format is ADME, organism-based. Details: dose 5 mg/kg, route subcutaneous. The settings on record: brain and plasma, read-out: BPR. An outline of the steps: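 Male Sprague–Dawley rats (n = 3 per time point) received 5 mg/kg subcutaneously. Plasma (cardiac puncture after CO2 euthanasia), brain and CSF were collected at 0.5, 1, 2 and 4 h. Drug levels were measured by LC/MS/MS. Ratio is taken from the average brain and plasma concentrations at 1 h.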

The subject of series [2] is MDR. In words: Permeability from apical to basolateral side of MDCK cells over expressing MDR. Particulars: dog, MDCK-MDR1.

The structures appear in SMILES notation.

Turning to `Cn1c(N2CCC(O)(c3ccccc3)CC2)cc(-c2ccncn2)cc1=O`, in series [1], the Kp at 1 h is 0.96.

Take `COc1ccccc1CCNc1cc(-c2ccncn2)cc(=O)n1C`: in series [1], the Kp at 1 h turned out to be 0.35.

Compound `Cc1cc(-c2cc(-c3ccccc3)nc(=O)[nH]2)ccc1O` displayed a Papp (apical to basal) in series [2] of 13.9 ×10⁻⁶ cm/s.

With `COc1ccccc1[C@H]1CN(c2cc(-c3ccncn3)cc(=O)n2C)CCO1`, in series [1], the Kp at 1 h was 1.86.

The values above are taken from ChEMBL document CHEMBL1681660, “6-amino-4-(pyrimidin-4-yl)pyridones: novel glycogen synthase kinase-3β inhibitors” (Bioorg Med Chem Lett, 2011).
